According to ChEMBL document CHEMBL1125365, “Acyl-CoA:cholesterol O-acyl transferase (ACAT) inhibitors. 1. 2-(Alkylthio)-4,5-diphenyl-1H-imidazoles as potent inhibitors of ACAT” (J Med Chem, 1992):

Columns and labels:
[1] = molecular target: T1, Sterol O-acyltransferase 1 (Rattus norvegicus, UniProt O70536); assay: Inhibition of acyl coenzyme A:cholesterol acyltransferase (ACAT) activity in rat liver microsome; type: microsomes
T1 sequence (O70536 whole entry): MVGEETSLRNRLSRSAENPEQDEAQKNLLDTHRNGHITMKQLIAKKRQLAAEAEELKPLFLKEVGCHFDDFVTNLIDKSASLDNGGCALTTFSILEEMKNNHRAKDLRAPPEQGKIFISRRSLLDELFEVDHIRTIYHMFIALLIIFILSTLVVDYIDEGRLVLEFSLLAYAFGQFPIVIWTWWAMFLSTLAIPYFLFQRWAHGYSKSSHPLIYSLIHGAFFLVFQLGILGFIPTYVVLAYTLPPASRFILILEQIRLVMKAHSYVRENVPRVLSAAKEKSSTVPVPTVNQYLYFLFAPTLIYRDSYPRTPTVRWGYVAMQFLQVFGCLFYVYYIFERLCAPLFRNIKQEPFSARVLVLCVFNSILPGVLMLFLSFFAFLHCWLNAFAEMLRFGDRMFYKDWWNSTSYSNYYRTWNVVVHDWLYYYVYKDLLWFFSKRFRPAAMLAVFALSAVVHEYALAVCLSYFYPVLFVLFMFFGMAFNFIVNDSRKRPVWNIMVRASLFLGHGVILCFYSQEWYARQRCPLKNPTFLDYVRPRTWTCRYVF
Outline: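 The assay used rat hepatic microsomes from cholesterol-fed animals (60 μg protein) and 90 μM radiolabeled oleoyl-CoA. Cholesterol ester product was resolved by TLC and counted by scintillation. IC50 was the concentration inhibiting 50% of enzyme activity.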

[2] = molecular target: T2, Sterol O-acyltransferase 1 (Rattus norvegicus) (UniProt O70536); assay: In vitro acyl coenzyme A:cholesterol acyltransferase (ACAT) activity in rat liver microsome at a concentration of 10 micro g/mL; type: microsomes
T2 sequence (whole entry): T1 sequence (O70536 whole entry)
Outline: (§1)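 Enzyme source was hepatic microsomes from cholesterol-fed rats, 60 μg microsomal protein per reaction, with 90 μM radiolabeled oleoyl-CoA. Cholesterol ester formed was separated by TLC and quantified by scintillation counting. Compounds were tested at a single fixed concentration of 1 or 10 μg/mL, and results were given as percent inhibition of enzyme activity.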

[3] = molecular target: T2, Sterol O-acyltransferase 1 (Rattus norvegicus); assay: Tested in vitro for acyl coenzyme A:cholesterol acyltransferase (ACAT) activity in rat liver microsome at a concentration of 1 micro g/mL; type: microsomes; outline: as §1
Rattus norvegicus = assay: Tested in vivo for anti-hypercholesterolaemic activity in male Sprague-Dawley rat.; type: functional
Outline: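 Compound was given at 0.03% w/w in the diet (about 30 mg/kg/day). Basal-diet rats (n = 4) gave a baseline that was subtracted. Plasma cholesterol was measured enzymatically, and the result was expressed as percent change versus undosed controls.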

Row | Structure (SMILES) | IC50 [1] [nM] | inhibition [2] [%] | inhibition [3] [%] | Change (Rattus norvegicus) [%]
1 | CC1=CC(=O)OC(CSc2nc(-c3ccccc3Cl)c(-c3ccccc3Cl)[nH]2)C1 (stereo unspecified) | 1700 | 95 | – | –
2 | O=C(O)CCC(O)CSc1nc(-c2ccccc2)c(-c2ccccc2)[nH]1 (stereo unspecified) | – | 76 | – | –
3 | C[C@@]1(O)CC(=O)OC(CSc2nc(-c3cccc(Cl)c3)c(-c3cccc(Cl)c3)[nH]2)C1 (stereo partly specified) | 110 | – | 93 | –
4 | C[C@@]1(O)CC(=O)O[C@@H](CSc2nc(-c3ccccc3)c(-c3ccccc3)o2)C1.C[C@]1(O)CC(=O)O[C@@H](CSc2nc(-c3ccccc3)c(-c3ccccc3)o2)C1 | – | 13 | – | –
5 | C[C@@]1(O)CC(=O)OC(CSc2nc(-c3ccccc3Cl)c(-c3ccccc3Cl)[nH]2)C1 (stereo partly specified) | 140 | 99 | – | –
6 | C[C@@]1(O)CC(=O)O[C@@H](CSc2nc(-c3ccccc3)c(-c3ccccc3)n2-c2ccccc2)C1.C[C@]1(O)CC(=O)O[C@@H](CSc2nc(-c3ccccc3)c(-c3ccccc3)n2-c2ccccc2)C1 | – | 32 | – | –
7 | C[C@@]1(O)CC(=O)OC(CSc2nc(-c3ccccc3)c[nH]2)C1 (stereo partly specified) | – | 0 | – | –
8 | c1ccc(-c2nc(SCCC3OCCCO3)[nH]c2-c2ccccc2)cc1 | 730 | – | 80 | –
9 | C[C@@]1(O)CC(=O)OC(CSc2nc(-c3ccc(F)cc3)c(-c3ccc(F)cc3)[nH]2)C1 (stereo partly specified) | 790 | 97 | – | –
10 | CCSc1nc(-c2ccccc2)c(-c2ccccc2)[nH]1 | 770 | 99 | – | –
11 | COc1ccccc1-c1nc(S)[nH]c1-c1ccccc1OC | – | – | 0 | –
12 | CC(O)(CC(=O)[O-])CC(O)CSc1nc(-c2ccccc2)c(-c2ccccc2)[nH]1.[Na+] (stereo unspecified) | – | 66 | – | -33
13 | Clc1ccc(-c2[nH]c(SCC3CCCCO3)nc2-c2ccccc2)cc1 (stereo unspecified) | – | – | 87 | –
14 | c1ccc(CSc2nc(-c3ccccc3)c(-c3ccccc3)[nH]2)cc1 | 290 | – | 90 | –
15 | C[C@]1(O)CC(=O)OC(CSc2nc(-c3ccccc3)n(-c3ccccc3)n2)C1 (stereo partly specified) | – | – | 12 | –
16 | Cc1ccc(-c2nc(SC[C@H]3C[C@@](C)(O)CC(=O)O3)[nH]c2-c2ccc(C)cc2)cc1.Cc1ccc(-c2nc(SC[C@H]3C[C@](C)(O)CC(=O)O3)[nH]c2-c2ccc(C)cc2)cc1 | 170 | 99 | – | –
17 | CC1=CC(=O)OC(CSc2nc(-c3ccc(F)cc3)c(-c3ccc(F)cc3)[nH]2)C1 (stereo unspecified) | 610 | 96 | – | –
18 | C[C@@]1(O)CC(=O)O[C@@H](CSc2nc(-c3ccccc3)c(-c3ccccc3)s2)C1.C[C@]1(O)CC(=O)O[C@@H](CSc2nc(-c3ccccc3)c(-c3ccccc3)s2)C1 | – | 4 | – | –
19 | CC(C)(C)c1ccc(-c2nc(SC[C@H]3C[C@@](C)(O)CC(=O)O3)[nH]c2-c2ccc(C(C)(C)C)cc2)cc1.CC(C)(C)c1ccc(-c2nc(SC[C@H]3C[C@](C)(O)CC(=O)O3)[nH]c2-c2ccc(C(C)(C)C)cc2)cc1 | – | – | 32 | –
20 | O=C1CCC(CSc2nc(-c3ccccc3)c(-c3ccccc3)[nH]2)N1 (stereo unspecified) | 360 | – | 87 | –
21 | C[C@@]1(O)CC(=O)O[C@@H](CSc2nc(-c3ccc(C(F)(F)F)cc3)c(-c3ccc(C(F)(F)F)cc3)[nH]2)C1.C[C@]1(O)CC(=O)O[C@@H](CSc2nc(-c3ccc(C(F)(F)F)cc3)c(-c3ccc(C(F)(F)F)cc3)[nH]2)C1 | 1000 | 95 | – | –
22 | c1ccc(-c2nc(SCC3OCCCO3)[nH]c2-c2ccccc2)cc1 | 180 | 97 | – | -10
23 | COC(CSc1nc(-c2ccccc2)c(-c2ccccc2)[nH]1)OC | 580 | 99 | – | –
24 | O=C1CCCC(CSc2nc(-c3ccccc3)c(-c3ccccc3)[nH]2)O1 (stereo unspecified) | 740 | 95 | – | 16
25 | O=C1CCCC(CSc2nc(-c3ccccc3)c(-c3ccccc3)[nH]2)N1 (stereo unspecified) | 610 | – | 86 | –
26 | CCOC(CSc1nc(-c2ccco2)c(-c2ccco2)[nH]1)OCC | – | – | 34 | –

Row | Structure (SMILES) | IC50 [1] [nM] | inhibition [2] [%] | inhibition [3] [%] | Change (Rattus norvegicus) [%]
27 | C[C@@]1(O)CC(=O)OC(CSc2nc(-c3ccc(Cl)cc3)c(-c3ccc(Cl)cc3)[nH]2)C1 (stereo partly specified) | 180 | 98 | – | -11
28 | CC1=CC(=O)OC(CSc2nc(-c3ccc(Cl)cc3)c(-c3ccc(Cl)cc3)[nH]2)C1 (stereo unspecified) | – | – | 77 | –
29 | COc1ccccc1-c1nc(SC[C@H]2C[C@@](C)(O)CC(=O)O2)[nH]c1-c1ccccc1OC.COc1ccccc1-c1nc(SC[C@H]2C[C@](C)(O)CC(=O)O2)[nH]c1-c1ccccc1OC | – | – | 29 | –
30 | CC1=CC(=O)OC(CSc2nc(-c3cccc(Cl)c3)c(-c3cccc(Cl)c3)[nH]2)C1 (stereo unspecified) | 440 | 98 | – | –
31 | Clc1cccc(-c2[nH]c(SCC3CCCCO3)nc2-c2ccccc2)c1 (stereo unspecified) | 560 | – | 90 | –
32 | CC(C)c1ccc(-c2nc(SC[C@H]3C[C@@](C)(O)CC(=O)O3)[nH]c2-c2ccc(C(C)C)cc2)cc1.CC(C)c1ccc(-c2nc(SC[C@H]3C[C@](C)(O)CC(=O)O3)[nH]c2-c2ccc(C(C)C)cc2)cc1 | 230 | – | 90 | –
33 | COc1ccc(-c2nc(SCC3C[C@](C)(O)CC(=O)O3)[nH]c2-c2ccc(OC)cc2)cc1 (stereo partly specified) | 420 | 87 | – | –
34 | CC1=CC(=O)OC(CSc2nc(-c3ccc(C)cc3)c(-c3ccc(C)cc3)[nH]2)C1 (stereo unspecified) | 280 | 97 | – | –
35 | O=C1CCC(CSc2nc(-c3ccccc3)c(-c3ccccc3)[nH]2)O1 (stereo unspecified) | – | 78 | – | –
36 | COc1cccc(-c2nc(SCC3C[C@](C)(O)CC(=O)O3)[nH]c2-c2cccc(OC)c2)c1 (stereo partly specified) | 570 | 97 | – | –
37 | CO[C@H]1O[C@H](CSc2nc(-c3ccccc3)c(-c3ccccc3)[nH]2)[C@@H](O)[C@H](O)[C@@H]1O | – | – | 52 | –
38 | COc1ccc(-c2nc(S)[nH]c2-c2ccc(OC)cc2)cc1 | – | 42 | – | –
39 | CO[C@H]1C[C@@](C)(O)C[C@H](CSc2nc(-c3ccccc3)c(-c3ccccc3)[nH]2)O1 | 280 | – | 89 | –
40 | O=C(O)CCCCCSc1nc(-c2ccccc2Cl)c(-c2ccccc2Cl)[nH]1 | – | 20 | – | –
41 | Cn1c(SC[C@H]2C[C@@](C)(O)CC(=O)O2)nc(-c2ccccc2)c1-c1ccccc1.Cn1c(SC[C@H]2C[C@](C)(O)CC(=O)O2)nc(-c2ccccc2)c1-c1ccccc1 | 2600 | 90 | – | –
42 | Clc1ccccc1-c1[nH]c(SCC2CCCCO2)nc1-c1ccccc1 (stereo unspecified) | – | – | 76 | –
43 | Sc1nc(-c2ccccc2Cl)c(-c2ccccc2Cl)[nH]1 | – | 27 | – | –
44 | CO[C@H]1C[C@H](O)C[C@@H](CSc2nc(-c3ccccc3)c(-c3ccccc3)[nH]2)O1 | 90 | – | 92 | –
45 | COc1ccc(-c2nc(SCC3C[C@@](C)(O)CC(=O)O3)[nH]c2-c2ccc(OC)cc2)cc1 (stereo partly specified) | 340 | 96 | – | –
46 | CO[C@@H]1C[C@@](C)(O)C[C@H](CSc2nc(-c3ccccc3)c(-c3ccccc3)[nH]2)O1 | 82 | – | 93 | –
47 | CCOC(CSc1nc(-c2ccccn2)c(-c2ccccn2)[nH]1)OCC | – | 15 | – | –
48 | CC(O)(CC(=O)OC(C)(C)C)CC(O)CSc1nc2c3ccccc3c3ccccc3c2[nH]1 (stereo unspecified) | – | – | 41 | –
49 | O=C1CC(O)CC(CSc2nc(-c3ccccc3)c(-c3ccccc3)[nH]2)O1 (stereo unspecified) | 910 | – | 89 | –
50 | C[C@@]1(O)CC(=O)O[C@@H](CS(=O)(=O)c2nc(-c3ccccc3)c(-c3ccccc3)[nH]2)C1 | – | 23 | – | –
51 | C[C@@]1(O)CC(O)O[C@@H](CSc2nc(-c3ccccc3)c(-c3ccccc3)[nH]2)C1 (stereo partly specified) | 160 | – | 94 | –
52 | CCOC(=O)CC(C)(O)CC(O)CSc1nc(-c2ccccc2)c(-c2ccccc2)[nH]1 (stereo unspecified) | 280 | – | 91 | –
